Compound activity from PubChem.
Only some compounds are listed: those with a hit (about 2.4% of all), similar ones and a draw of the others.
SIAE primary: blocks human sialic acid acetylesterase | Q9HAT2 | SIAE FP-Rh probe binding, fluorescence polarization | inhibition, % at 9.66 µM | hit rate 0.69% among 370,000;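 active = inhibition above a cutoff: mean of compounds within the control limits plus 3 SD of those, cut at about 17% in these data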;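 also: 0% = plate median of compound wells and 100% = probe without SIAE protein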
GSTO1 counter: GSTO1 inhibition, counter-screen for RBBP9 inhibitors. hit rate 1.1% among 300,000. recombinant GSTO1, activity-based probe fluorescence polarization. inhibition, % at 5.96 µM;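 active = inhibition above the campaign mean inhibition plus 3 SD, cut at about 35% in these data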;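 also: 0% = GSTO1-1 with DMSO and 100% = wells lacking GSTO1-1 enzyme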
Apaf1 inhib: inhibitors of human Apaf-1 apoptosome; O14727; reconstituted apoptosome caspase-3 activity, DEVD-Rh110 fluorescence; inhibition, % at 20 µM; hit rate 0.71% among 330,000; active = inhibition of at least 40% at 20 µM;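 also: plate controls were DMSO wells for no effect and DEVD-CHO caspase inhibitor wells for full effect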
Target sequence (O14727 whole entry, looked up): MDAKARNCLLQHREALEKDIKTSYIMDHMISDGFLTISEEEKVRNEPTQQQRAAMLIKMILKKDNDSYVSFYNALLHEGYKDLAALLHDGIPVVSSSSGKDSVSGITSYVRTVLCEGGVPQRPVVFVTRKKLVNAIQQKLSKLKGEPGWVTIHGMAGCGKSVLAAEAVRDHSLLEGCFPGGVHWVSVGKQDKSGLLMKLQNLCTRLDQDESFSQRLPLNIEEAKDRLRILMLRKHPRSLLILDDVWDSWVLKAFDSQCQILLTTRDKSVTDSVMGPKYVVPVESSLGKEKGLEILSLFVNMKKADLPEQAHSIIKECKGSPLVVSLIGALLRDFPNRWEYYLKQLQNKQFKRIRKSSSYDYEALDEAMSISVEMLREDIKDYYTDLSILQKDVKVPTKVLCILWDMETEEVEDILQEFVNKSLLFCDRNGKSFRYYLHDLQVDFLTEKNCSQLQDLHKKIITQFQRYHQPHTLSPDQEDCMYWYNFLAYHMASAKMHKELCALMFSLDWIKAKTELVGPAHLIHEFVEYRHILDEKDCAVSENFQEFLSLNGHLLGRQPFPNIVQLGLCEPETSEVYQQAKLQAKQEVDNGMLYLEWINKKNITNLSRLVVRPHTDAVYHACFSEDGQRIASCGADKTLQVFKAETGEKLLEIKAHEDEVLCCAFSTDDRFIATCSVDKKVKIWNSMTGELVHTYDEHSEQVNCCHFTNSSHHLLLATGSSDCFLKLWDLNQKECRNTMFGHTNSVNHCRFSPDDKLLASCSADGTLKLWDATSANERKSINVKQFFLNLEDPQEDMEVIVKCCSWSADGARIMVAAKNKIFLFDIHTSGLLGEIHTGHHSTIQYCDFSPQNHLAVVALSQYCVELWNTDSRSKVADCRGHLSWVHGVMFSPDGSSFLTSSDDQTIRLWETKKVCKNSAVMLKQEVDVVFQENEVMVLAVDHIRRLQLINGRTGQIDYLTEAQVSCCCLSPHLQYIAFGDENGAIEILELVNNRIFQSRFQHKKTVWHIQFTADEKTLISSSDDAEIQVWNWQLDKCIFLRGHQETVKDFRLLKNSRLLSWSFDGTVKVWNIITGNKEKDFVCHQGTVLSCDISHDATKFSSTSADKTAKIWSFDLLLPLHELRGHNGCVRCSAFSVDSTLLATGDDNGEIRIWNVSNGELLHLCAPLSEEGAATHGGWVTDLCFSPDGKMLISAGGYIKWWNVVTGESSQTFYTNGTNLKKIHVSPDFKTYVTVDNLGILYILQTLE
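Material: cell-free apoptosome with Apaf-1, procaspase-3 and caspase-9; Buffer or medium: Hepes pH 7.5 with detergent and BSA; Reagent: cytochrome c trigger plus (Z-DEVD)2-Rh110 caspase-3 substrate; Times: compound with Apaf-1, dATP, procaspase-3 30 min, then 50 min reaction, room temperature; Technique: Rh110 fluorescence intensity.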
PAD4 inh: inhibitors of human PAD4 | recombinant PAD4, RCA probe fluorescence polarization | AID 485272 | Q9UM07 | inhibition, % at 6.36 µM | hit rate 0.41% among 330,000;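 active = percent inhibition above a cutoff equal to the mean of all tested compounds plus 3 SD, cut at about 15% in these data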;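 also: 0% = PAD4 with RCA probe and DMSO and 100% = probe without PAD4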
TDP2 inh: blocks human TDP2 phosphodiesterase activity | O95551 | recombinant TDP2, T5PNP hydrolysis, p-nitrophenol absorbance 415 nm | inhibition, % at 12.8 µM | hit rate 0.34% among 370,000 | AID 720702;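 active = inhibition above the mean of all tested compounds plus 3 SD, set per campaign, cut at about 25% in these data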;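 also: 0% = DMSO with enzyme and 100% = buffer with substrate but no TDP2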
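Test system: Human TDP2 enzyme | Reagent: 5 mM T5PNP | Compound dosing: 12.8 µM single point, 1% DMSO | Incubation: Enzyme reaction with compound for 2 h at 37 °C | Technique: p-Nitrophenol epi absorbance | Read-out: % inhibition relative to enzyme-containing and enzyme-free wells | Benchmarks: High control without enzyme, low control DMSO plus TDP2 | Replicates: Singlicate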
TCR-CD3 inh: inhibitors of human TCR-CD3 interaction; inhibition, % at 9.4 µM; TAMRA-labeled TCR probe fluorescence, biochemical; AID 651800; hit rate 0.37% among 360,000;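 also: recombinant mutant TCR 2C K166C tagged with TAMRA read by polarization; 0% = receptor in buffer alone and 100% = receptor with positive control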
BSA TAMRA ctr: BSA probe counter-screen for TCR-CD3 inhibitors; shares compounds with TCR-CD3 inh; TAMRA-labeled BSA probe fluorescence counterscreen; inhibition, % at 9.4 µM; hit rate 10% among 1,200; AID 652035; in the data active = inhibition above about 23%;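 also: 0% = buffer low control and 100% = reference high control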
TCR-CD3 inh conf: TCR-CD3 interaction inhibition, confirmation. inhibition, % at 9.4 µM. shares compounds with TCR-CD3 inh. TAMRA-labeled TCR probe fluorescence binding assay. hit rate 48% among 1,200
An asterisk follows results filed as active; · = no result given. Rule as the data show it, unless noted: active = inhibition above about 19%; inactive = the rest.

SMILES	SIAE primary	GSTO1 counter	Apaf1 inhib	PAD4 inh	TDP2 inh	TCR-CD3 inh	BSA TAMRA ctr	TCR-CD3 inh conf
O=C1NC[C@H](Cc2ccc(O)cc2)N(CCc2cccc(F)c2)C1=O	1.2	·	·	·	5.6	64.0*	4.5	2.9
COc1cc2cnc(-c3ccccc3)c(-c3ccc(C#N)cc3)c2cc1OC	1.6	·	12.2	-3.3	9.7	-3.3	·	·
CCOC(=O)c1ccc2cccc(C)n2c1=O	·	-3.6	-14.8	-0.5	·	·	·	·
COc1cccc(/C=N/NC(=O)CNC(=O)COc2ccccc2)c1O	4.0	-2.1	-23.4	1.4	3.9	0.3	·	·
CC(=O)NNC(=O)c1sc(=S)n2c1[nH]c(=O)c1sccc12	-9.2	7.5	1.7	0.6	1.3	29.0*	-2.2	8.6
O=C(NNC(=O)c1ccc2ccccc2c1O)c1cccs1	9.8	17.3	-4.8	1.9	2.8	39.6*	-2.3	32.8*
COc1ccc2[nH]cc(C(=O)CN3CC(C)CC(C)C3)c2c1 (stereo not given)	7.7	2.1	0.7	-0.3	-10.0	-2.8	·	·
O=C(N/N=C/c1ccoc1)c1cc(O)cc(O)c1	9.1	21.9	-13.2	-1.2	0.3	20.1*	-3.5	22.6*
CC(=O)c1cccc(NC(=O)c2ccccc2-c2ccccc2C(=O)O)c1	2.8	4.8	-3.0	-3.6	-6.7	-9.2	·	·
CCn1cc(/C=N/O)c(C)n1	2.2	12.6	3.3	-1.4	5.7	0.9	·	·
Fc1ccc(Cn2c(SCc3ccc(F)c(F)c3)nnc2C(F)(F)F)cc1	-1.8	2.6	10.1	0.1	-14.1	6.2	·	·
CCN(CC)c1ccc(C(=C2C=CC(=[N+](CC)CC)C=C2)c2ccc(N(CC)CC)cc2)cc1	40.5*	·	·	·	-6.8	39.3*	39.6*	39.9*
Cc1ccccc1SCC(=O)NNC(=O)c1ccccc1O	9.0	10.8	5.1	-1.8	-18.0	21.4*	-19.4	20.1*
Cc1nnsc1C(=O)N1CCCC(C)(C(=O)NS(=O)(=O)C2CC2)C1 (stereo not given)	0.3	·	·	·	4.5	0.8	·	·
CN(CCC#N)C(=O)COC(=O)c1c2c(nc3ccccc13)/C(=C/c1ccco1)CC2	20.1*	34.7	·	2.4	-12.8	51.8*	-14.1	31.7*
Cc1ccc(C(=O)N(CCc2ccccc2)Cc2ccccc2)cc1S(=O)(=O)N1CCOCC1	-4.1	·	·	·	0.1	7.5	·	·
CCCCc1cc2c(cn1)=C(OC(=O)c1cnc3ccccc3n1)C(C)(OC(=O)CC)C(=O)C=2 (stereo not given)	3.0	·	15.8	·	-2.1	-5.6	·	·
O=C(N/N=C/c1cc([N+](=O)[O-])ccc1O)c1cccc2cc[nH]c12	4.9	-11.3	-5.2	1.5	-12.3	20.0*	-8.1	18.7
COC1(OC)C(/C=C/c2ccc(Cl)cc2)C(C#N)(C#N)C1(OC)OC (stereo not given)	-4.8	-22.6	2.9	3.2	-1.4	20.9*	-4.2	3.5
Cc1cccc(NC(=S)NNC(=O)c2ccc(O)cc2O)c1C	2.9	27.5	-3.1	-4.1	-2.9	52.1*	-5.8	37.4*
Cc1ccc(C)c(NC(=O)NNC(=O)c2cc3ccccc3cc2O)c1	6.0	5.5	15.2	-1.1	-13.2	22.3*	-8.3	17.6
CNc1nc(=S)[nH]c2ccccc12	3.6	3.2	-8.1	3.3	1.8	2.8	·	·
N#CCC(=O)Nc1ccc(C(=O)OCC(=O)NC2CCCc3ccccc32)cc1 (stereo not given)	-39.4	·	-6.0	1.2	-9.6	19.6*	6.4	2.3
COc1cc(OC)cc(C(=O)N/N=C/c2ccc(OC)c(COc3ccc4ccccc4c3)c2)c1	-84.0	-44.5	19.6	-4.3	-15.2	39.6*	9.3	34.6*
O=C(N/N=C/c1cc([N+](=O)[O-])ccc1O)c1cccc(N2CCCC2=O)c1	2.2	-3.9	1.6	1.0	-6.5	46.0*	-9.9	37.1*
SMILES	SIAE primary	GSTO1 counter	Apaf1 inhib	PAD4 inh	TDP2 inh	TCR-CD3 inh	BSA TAMRA ctr	TCR-CD3 inh conf
COC(=O)C(C(=O)Nc1ccc(OC)cc1)C1CCCCCC1 (stereo not given)	1.1	17.2	15.1	10.1	-2.8	13.8	·	·
Cc1cccc(OCC(=O)NCC(=O)N/N=C/c2cc(Br)cc(Br)c2O)c1	5.4	7.2	16.3	-2.1	-4.8	51.3*	-18.5	41.3*
Cc1cc(C)c2c(N)c(C(=O)NN)sc2n1	12.7	12.0	-10.6	-8.6	14.0	38.0*	-7.8	28.8*
Cc1nc(NCCc2ccc(S(N)(=O)=O)cc2)c2c3c(sc2n1)CCC3	0.1	-5.4	-4.3	-5.2	-3.7	-9.2	·	·
CCCCOC(=O)CSC1=C(C#N)C(c2ccccc2OCC)C(C#N)C(=O)N1 (stereo not given)	·	10.1	5.0	-1.0	·	·	·	·
Cc1csc(NC(=O)C2CCCCN2S(=O)(=O)c2ccccc2)n1 (stereo not given)	-3.2	-5.3	4.4	0.2	10.6	0.8	·	·
Cc1cnc(C=NNC(N)=S)c2cccc(N)c12	9.6	·	·	·	15.2	28.9*	-4.3	15.5
O=C(CN(c1cccc(Br)c1)S(=O)(=O)c1ccccc1)N/N=C/c1cc([N+](=O)[O-])ccc1O	15.1	1.5	4.1	-0.9	-20.1	29.6*	-15.9	28.1*
CC(=O)Nc1cc(-c2ccccc2N(C)C)cn2c(-c3ccc(S(C)(=O)=O)cc3)cnc12	14.7	·	·	·	5.1	30.9*	6.1	14.5
O=C(CSc1nc2ccccc2s1)N/N=C/c1cc([N+](=O)[O-])ccc1O	-0.2	7.1	-0.6	1.7	-24.1	33.8*	-11.3	31.1*
CCOC(=O)C1=C(C)Nc2ncnn2C1c1cccs1 (stereo not given)	-7.7	-1.6	2.1	-4.8	-14.9	8.4	·	·
CCc1c(C)c2cc(Cl)c(O)c(CN(C)C)c2oc1=O	10.4	-3.2	-4.2	-1.1	-12.4	-7.3	·	·
Cc1cc(=O)oc2cc(OCC(=O)N/N=C/c3cc([N+](=O)[O-])ccc3O)ccc12	7.6	1.0	·	-6.0	-3.0	48.0*	-14.3	50.9*
Cc1[nH]n(-c2ccccc2)c(=O)c1N=Nc1ccccc1O	-5.9	·	18.1	·	-9.0	27.7*	-4.2	19.9*
Cc1ccc(NC(=O)NNC(=O)c2cc3ccccc3cc2O)cc1C	0.5	-4.3	9.0	-3.0	4.3	20.6*	-4.1	16.8
Cc1cc(C)c(NC(=S)N(CCN2CCCCC2)Cc2ccco2)c(C)c1	9.5	16.9	-12.9	-0.4	3.9	-0.9	·	·
Cc1cccc(CN2CCN(CCCc3ccccc3)CC2)c1	·	7.0	-12.1	-1.7	·	·	·	·
COc1ccc(C(=O)NNC(=O)c2cc3ccccc3cc2O)cc1	3.8	7.0	-10.8	2.2	7.8	31.9*	-11.2	24.2*
C#CCOCCOCCOCCNc1nc(N2CCN(C(=O)CCCCCCCCCCNC(=O)[C@@H](CCSC)n3cc(CCO)nn3)CC2)nc(N2CCN(C(=O)CCCCCCCCCCNC(=O)[C@@H]([C@H](C)O)n3cc(C)nn3)CC2)n1	-39.7	-22.1	33.5	-0.6	-0.2	9.1	·	·
